Results from ChEMBL document CHEMBL3352345, “Design, synthesis and biological evaluation of novel thieno[3,2-d]pyrimidine derivatives containing diaryl urea moiety as potent antitumor agents” (Eur J Med Chem, 2014).

How the values were obtained:
[1] = Cytotoxicity against human H460 cells after 72 hrs by MTT assay; type: functional, cell-based; details: NCI-H460, 72 h
Summary of the method: (§1)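 Cells suspended in MEM medium, plated and incubated 24 h at 37 °C in 5% CO₂, then exposed to compounds at indicated final concentrations for 72 h. IC₅₀ from averages of three determinations, relative to DMSO vehicle control.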

HT-29 [2] = assay: Cytotoxicity against human HT-29 cells after 72 hrs by MTT assay; type: functional, cell-based; details: HT-29, 72 h; summary of the method: as §1
[3] = Cytotoxicity against human MKN45 cells after 72 hrs by MTT assay; type: functional, cell-based; details: MKN-45, 72 h; summary of the method: as §1
MDA-MB-231 = assay: Cytotoxicity against human MDA-MB-231 cells after 72 hrs by MTT assay; type: functional, cell-based; details: MDA-MB-231, 72 h; summary of the method: as §1
[4] = target: Phosphatidylinositol 4,5-bisphosphate 3-kinase catalytic subunit alpha isoform (Homo sapiens, UniProt P42336); assay: Inhibition of PI3Kalpha (unknown origin) using poly (Glu, Tyr) 4:1 substrate incubated for 30 mins by HTRF assay
[5] = target: Serine/threonine-protein kinase mTOR (Homo sapiens, UniProt P42345); assay: Inhibition of mTOR (unknown origin) using poly (Glu, Tyr) 4:1 substrate incubated for 30 mins by HTRF assay
Summary of the method: (§2)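 Compounds in 1% DMSO, blank DMSO as negative control. Reaction started with purified tyrosine kinase, 30 min at 25 °C, stopped with Streptavidin-XL665 and Tk antibody cryptate; read at […] and 615 nm.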

[6] = target: Serine/threonine-protein kinase B-raf (Homo sapiens, UniProt P15056); assay: Inhibition of B-Raf (unknown origin) using poly (Glu, Tyr) 4:1 substrate incubated for 30 mins by HTRF assay
[7] = target: RAF proto-oncogene serine/threonine-protein kinase (Homo sapiens, UniProt P04049); assay: Inhibition of C-Raf (unknown origin) using poly (Glu, Tyr) 4:1 substrate incubated for 30 mins by HTRF assay; summary of the method: as §2
[8] = target: Epidermal growth factor receptor (Homo sapiens, UniProt P00533); assay: Inhibition of EGFR (unknown origin) using poly (Glu, Tyr) 4:1 substrate incubated for 30 mins by HTRF assay
[9] = target: Vascular endothelial growth factor receptor (Homo sapiens, UniProt P17948+P35916+P35968); assay: Inhibition of VEGFR (unknown origin) using poly (Glu, Tyr) 4:1 substrate incubated for 30 mins by HTRF assay; type: protein assay
[10] = target: Platelet-derived growth factor receptor beta (Homo sapiens, UniProt P09619); assay: Inhibition of PDGFRbeta (unknown origin) using poly (Glu, Tyr) 4:1 substrate incubated for 30 mins by HTRF assay; summary of the method: as §2
[11] = target: T1, Receptor-type tyrosine-protein kinase FLT3 (Homo sapiens, UniProt P36888); assay: Inhibition of FLT3 (unknown origin) using poly (Glu, Tyr) 4:1 substrate incubated for 30 mins by HTRF assay; summary of the method: as §2
T1 sequence (P36888 whole entry): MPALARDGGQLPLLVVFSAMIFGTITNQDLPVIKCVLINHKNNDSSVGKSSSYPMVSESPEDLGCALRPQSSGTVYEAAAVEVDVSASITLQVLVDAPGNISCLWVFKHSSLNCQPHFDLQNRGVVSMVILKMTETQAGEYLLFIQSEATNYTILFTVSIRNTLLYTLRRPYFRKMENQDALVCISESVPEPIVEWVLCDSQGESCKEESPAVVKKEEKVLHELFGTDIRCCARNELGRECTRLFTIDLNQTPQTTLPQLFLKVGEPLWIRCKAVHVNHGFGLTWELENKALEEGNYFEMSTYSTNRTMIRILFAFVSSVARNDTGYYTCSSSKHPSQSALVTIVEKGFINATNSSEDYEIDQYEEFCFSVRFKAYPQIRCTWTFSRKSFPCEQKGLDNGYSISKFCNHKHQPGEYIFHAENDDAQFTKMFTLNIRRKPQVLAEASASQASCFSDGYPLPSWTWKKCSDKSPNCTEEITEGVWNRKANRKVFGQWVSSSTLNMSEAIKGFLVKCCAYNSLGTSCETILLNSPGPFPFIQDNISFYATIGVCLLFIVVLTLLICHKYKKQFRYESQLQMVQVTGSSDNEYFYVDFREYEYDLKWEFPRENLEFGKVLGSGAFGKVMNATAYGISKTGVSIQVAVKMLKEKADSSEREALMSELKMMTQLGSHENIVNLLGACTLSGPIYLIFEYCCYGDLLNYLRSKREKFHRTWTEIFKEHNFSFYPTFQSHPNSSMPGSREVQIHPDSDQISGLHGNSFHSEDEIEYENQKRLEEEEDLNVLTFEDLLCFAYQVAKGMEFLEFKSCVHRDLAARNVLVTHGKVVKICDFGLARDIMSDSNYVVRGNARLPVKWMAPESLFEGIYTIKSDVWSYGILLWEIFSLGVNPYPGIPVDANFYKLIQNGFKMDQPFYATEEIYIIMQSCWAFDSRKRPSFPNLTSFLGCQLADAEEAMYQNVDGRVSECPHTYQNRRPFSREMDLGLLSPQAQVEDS

[12] = target: Mast/stem cell growth factor receptor Kit (Homo sapiens, UniProt P10721); assay: Inhibition of KIT (unknown origin) using poly (Glu, Tyr) 4:1 substrate incubated for 30 mins by HTRF assay; summary of the method: as §2
[13] = target: Vascular endothelial growth factor receptor 2 (Homo sapiens, UniProt P35968); assay: Inhibition of KDR (unknown origin) using poly (Glu, Tyr) 4:1 substrate incubated for 30 mins by HTRF assay
HT-29 [14] = assay: Induction of apoptosis in human HT-29 cells assessed as increase in PARP cleavage pre-treated for 48 hrs by Western blot method; type: functional, cell-based
Summary of the method: (§3)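 HT-29 cells (about 1 × 10⁷) treated 48 h with vehicle or 1 or 5 µM compound; lysates prepared with lysis buffer plus protease inhibitor cocktail and sonicated. Equal total protein run on 10% SDS-PAGE, transferred to PVDF, probed with primary and HRP secondary antibodies. Cleaved PARP to β-actin ratio expressed relative to control.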

HT-29 [15] = assay: Induction of apoptosis in human HT-29 cells assessed as increase in PARP cleavage at 1 uM pre-treated for 48 hrs by Western blot method relative to beta-actin expression; type: functional; summary of the method: as §3
HT-29 [16] = assay: Induction of apoptosis in human HT-29 cells assessed as increase in PARP cleavage at 5 uM pre-treated for 48 hrs by Western blot method relative to beta-actin expression; type: functional; summary of the method: as §3

Serine/threonine-protein kinase B-raf, sequence (P15056 whole entry): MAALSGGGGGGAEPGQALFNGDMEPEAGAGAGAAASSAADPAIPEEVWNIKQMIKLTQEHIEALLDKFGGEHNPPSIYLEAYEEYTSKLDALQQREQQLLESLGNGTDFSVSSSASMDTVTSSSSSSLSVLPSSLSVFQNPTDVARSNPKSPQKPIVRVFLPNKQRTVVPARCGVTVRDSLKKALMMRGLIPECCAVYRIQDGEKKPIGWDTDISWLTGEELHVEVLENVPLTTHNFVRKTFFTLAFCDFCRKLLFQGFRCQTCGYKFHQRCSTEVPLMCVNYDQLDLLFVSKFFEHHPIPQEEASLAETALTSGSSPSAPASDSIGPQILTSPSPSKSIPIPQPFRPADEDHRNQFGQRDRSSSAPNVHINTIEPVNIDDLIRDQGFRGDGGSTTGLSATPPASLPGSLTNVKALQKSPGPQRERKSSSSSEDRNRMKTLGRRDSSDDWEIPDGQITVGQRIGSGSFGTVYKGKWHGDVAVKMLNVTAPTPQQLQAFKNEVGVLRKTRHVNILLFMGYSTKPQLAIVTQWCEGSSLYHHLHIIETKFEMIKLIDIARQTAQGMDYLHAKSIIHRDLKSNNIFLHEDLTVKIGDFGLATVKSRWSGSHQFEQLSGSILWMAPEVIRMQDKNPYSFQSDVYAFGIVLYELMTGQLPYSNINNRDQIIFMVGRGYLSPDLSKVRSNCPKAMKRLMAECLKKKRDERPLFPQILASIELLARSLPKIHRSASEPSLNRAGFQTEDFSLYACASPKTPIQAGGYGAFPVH
Platelet-derived growth factor receptor beta, sequence (P09619 whole entry): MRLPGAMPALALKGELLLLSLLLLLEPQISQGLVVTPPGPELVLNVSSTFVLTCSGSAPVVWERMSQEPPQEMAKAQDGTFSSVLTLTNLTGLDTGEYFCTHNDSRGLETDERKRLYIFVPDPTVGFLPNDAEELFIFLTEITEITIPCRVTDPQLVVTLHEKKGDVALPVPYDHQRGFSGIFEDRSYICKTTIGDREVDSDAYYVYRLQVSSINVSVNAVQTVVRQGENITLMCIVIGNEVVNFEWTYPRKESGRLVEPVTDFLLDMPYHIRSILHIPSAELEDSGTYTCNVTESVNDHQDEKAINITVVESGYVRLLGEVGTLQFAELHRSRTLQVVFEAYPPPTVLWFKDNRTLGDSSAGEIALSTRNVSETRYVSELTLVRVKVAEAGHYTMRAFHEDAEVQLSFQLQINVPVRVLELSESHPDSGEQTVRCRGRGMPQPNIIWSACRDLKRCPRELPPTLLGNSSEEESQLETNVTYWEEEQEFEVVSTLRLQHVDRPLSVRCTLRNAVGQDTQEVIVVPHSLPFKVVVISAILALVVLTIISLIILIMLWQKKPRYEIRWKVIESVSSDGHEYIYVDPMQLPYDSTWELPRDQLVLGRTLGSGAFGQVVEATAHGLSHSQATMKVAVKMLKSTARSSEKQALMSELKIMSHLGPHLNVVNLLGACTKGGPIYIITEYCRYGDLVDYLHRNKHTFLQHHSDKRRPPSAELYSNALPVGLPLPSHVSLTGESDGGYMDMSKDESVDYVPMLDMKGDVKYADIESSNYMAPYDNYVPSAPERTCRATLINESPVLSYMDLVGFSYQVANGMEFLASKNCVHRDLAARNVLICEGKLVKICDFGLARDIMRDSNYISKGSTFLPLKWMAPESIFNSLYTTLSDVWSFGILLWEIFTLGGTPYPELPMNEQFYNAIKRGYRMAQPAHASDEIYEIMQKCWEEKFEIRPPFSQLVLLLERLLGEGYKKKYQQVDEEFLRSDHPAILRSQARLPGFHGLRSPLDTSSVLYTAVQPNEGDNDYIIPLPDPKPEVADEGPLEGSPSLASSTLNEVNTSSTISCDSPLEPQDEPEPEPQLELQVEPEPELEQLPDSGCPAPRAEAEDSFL
Mast/stem cell growth factor receptor Kit, sequence (P10721 whole entry): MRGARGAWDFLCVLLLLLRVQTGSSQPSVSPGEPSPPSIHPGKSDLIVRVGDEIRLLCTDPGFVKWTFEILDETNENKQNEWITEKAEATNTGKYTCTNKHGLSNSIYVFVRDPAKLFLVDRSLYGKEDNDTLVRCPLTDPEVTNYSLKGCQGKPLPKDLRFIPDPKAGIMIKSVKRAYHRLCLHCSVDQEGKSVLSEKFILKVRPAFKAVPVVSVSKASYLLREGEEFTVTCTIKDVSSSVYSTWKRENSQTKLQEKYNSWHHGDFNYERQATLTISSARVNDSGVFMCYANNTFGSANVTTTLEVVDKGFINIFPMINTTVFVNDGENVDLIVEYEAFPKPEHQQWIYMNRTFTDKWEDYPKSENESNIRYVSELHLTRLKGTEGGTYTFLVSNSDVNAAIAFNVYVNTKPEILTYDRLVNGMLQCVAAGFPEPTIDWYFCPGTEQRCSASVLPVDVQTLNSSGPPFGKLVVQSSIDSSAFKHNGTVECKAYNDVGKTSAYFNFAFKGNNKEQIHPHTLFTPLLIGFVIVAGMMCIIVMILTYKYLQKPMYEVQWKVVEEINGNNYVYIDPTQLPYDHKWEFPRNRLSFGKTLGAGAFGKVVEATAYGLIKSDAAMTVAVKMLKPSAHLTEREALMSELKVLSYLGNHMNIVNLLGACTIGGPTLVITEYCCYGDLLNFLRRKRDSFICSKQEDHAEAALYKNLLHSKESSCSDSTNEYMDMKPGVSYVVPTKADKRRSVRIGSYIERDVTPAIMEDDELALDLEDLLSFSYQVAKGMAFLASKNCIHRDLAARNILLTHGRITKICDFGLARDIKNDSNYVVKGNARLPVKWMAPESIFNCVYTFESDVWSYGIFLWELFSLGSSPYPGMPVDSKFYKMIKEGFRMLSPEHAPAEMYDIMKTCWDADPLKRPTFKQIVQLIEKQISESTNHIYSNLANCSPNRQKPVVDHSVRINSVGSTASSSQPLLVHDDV
Vascular endothelial growth factor receptor 2, sequence (P35968 whole entry): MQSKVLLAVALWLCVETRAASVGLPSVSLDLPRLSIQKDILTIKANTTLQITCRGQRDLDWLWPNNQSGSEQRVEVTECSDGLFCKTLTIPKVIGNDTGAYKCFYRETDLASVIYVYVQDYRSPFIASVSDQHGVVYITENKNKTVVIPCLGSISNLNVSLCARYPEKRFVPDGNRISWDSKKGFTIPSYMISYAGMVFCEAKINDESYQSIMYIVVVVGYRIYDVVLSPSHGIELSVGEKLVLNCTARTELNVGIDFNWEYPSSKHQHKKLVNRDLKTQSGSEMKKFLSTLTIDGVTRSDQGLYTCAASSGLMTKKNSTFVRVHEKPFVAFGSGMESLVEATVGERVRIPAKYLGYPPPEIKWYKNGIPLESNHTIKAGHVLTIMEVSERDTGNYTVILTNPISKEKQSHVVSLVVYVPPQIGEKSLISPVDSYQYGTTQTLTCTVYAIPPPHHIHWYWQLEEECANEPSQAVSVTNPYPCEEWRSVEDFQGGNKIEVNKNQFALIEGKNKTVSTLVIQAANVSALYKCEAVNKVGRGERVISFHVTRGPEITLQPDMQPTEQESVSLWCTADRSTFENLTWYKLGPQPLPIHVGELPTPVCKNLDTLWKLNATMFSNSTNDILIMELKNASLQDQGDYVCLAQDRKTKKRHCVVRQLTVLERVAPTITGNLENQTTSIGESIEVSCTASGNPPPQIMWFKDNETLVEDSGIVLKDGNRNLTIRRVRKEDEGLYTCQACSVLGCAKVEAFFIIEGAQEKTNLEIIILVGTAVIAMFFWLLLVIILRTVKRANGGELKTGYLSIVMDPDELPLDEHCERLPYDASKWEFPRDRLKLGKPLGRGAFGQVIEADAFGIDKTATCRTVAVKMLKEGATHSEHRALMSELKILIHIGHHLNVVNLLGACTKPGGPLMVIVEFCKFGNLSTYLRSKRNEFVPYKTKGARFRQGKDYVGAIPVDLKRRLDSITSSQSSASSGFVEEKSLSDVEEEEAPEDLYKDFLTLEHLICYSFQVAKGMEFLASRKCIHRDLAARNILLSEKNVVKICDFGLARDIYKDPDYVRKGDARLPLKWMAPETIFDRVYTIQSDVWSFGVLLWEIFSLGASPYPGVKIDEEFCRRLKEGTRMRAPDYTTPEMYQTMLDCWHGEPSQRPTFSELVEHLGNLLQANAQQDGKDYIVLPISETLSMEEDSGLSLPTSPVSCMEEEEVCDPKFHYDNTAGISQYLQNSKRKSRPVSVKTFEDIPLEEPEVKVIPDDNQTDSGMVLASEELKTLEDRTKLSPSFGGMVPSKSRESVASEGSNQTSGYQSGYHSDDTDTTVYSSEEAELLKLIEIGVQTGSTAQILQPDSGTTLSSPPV
RAF proto-oncogene serine/threonine-protein kinase, sequence (P04049 whole entry): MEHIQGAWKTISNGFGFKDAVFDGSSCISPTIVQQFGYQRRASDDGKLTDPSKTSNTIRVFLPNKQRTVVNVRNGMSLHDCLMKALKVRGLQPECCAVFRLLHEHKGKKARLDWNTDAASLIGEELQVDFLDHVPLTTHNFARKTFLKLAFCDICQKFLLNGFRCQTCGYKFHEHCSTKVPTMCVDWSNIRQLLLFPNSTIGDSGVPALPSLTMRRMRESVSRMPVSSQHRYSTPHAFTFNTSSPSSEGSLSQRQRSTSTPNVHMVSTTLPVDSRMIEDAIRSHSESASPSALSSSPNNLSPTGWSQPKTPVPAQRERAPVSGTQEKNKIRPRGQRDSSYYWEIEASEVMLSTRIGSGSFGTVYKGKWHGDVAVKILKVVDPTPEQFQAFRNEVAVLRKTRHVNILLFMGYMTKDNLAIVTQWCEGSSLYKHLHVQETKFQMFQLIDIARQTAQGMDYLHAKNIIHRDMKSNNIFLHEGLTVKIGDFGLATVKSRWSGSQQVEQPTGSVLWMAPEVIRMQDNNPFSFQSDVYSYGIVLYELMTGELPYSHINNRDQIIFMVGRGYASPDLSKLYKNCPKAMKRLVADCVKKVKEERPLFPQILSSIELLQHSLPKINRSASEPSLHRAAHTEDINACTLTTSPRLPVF

IC50 [4]: 130 nM | IC50 [5]: > 10000 nM | IC50 [6]: > 10000 nM | IC50 [7]: > 10000 nM | IC50 [8]: > 10000 nM | IC50 [9]: > 10000 nM | IC50 [10]: 5800 nM | IC50 [11]: 1000 nM | IC50 [12]: 6100 nM | IC50 [13]: > 10000 nM
Structure (SMILES): CCN(CC)CCCNc1nc(-c2ccc(NC(=O)Nc3ccc(Cl)cc3)cc2)nc2ccsc12
IC50 [1]: 81 nM | IC50 (HT-29 [2]): 58 nM | IC50 [3]: 180 nM | IC50 (MDA-MB-231): 230 nM | Activity (HT-29 [14]): Dose-dependent effect | fold change (FC) (HT-29 [15]): 2.5 | fold change (FC) (HT-29 [16]): 3.5
